From ChEMBL document CHEMBL2311388, “Carbamoyl pyridone HIV-1 integrase inhibitors. 2. Bi- and tricyclic derivatives result in superior antiviral and pharmacokinetic profiles” (J Med Chem, 2013)

How the values were obtained:
[1] = Ratio of plasma concentration in rat after 24 hrs to IC50 for wild type HIV1 3B infected in human MT4 cells in presence of human serum albumin; format: ADME, cell-based; details: mt4, 24 h
[2] = Half life in rat at 1 mg/kg, iv and 5 mg/kg, po; format: ADME, organism-based; details: in vivo
[3] = (§1) Volume of distribution at steady state in rat at 1 mg/kg, iv and 5 mg/kg, po; format: ADME, organism-based; details: in vivo, read-out: Vdss
[4] = system: Human immunodeficiency virus 1; experiment: Selectivity ratio of IC50 for RAL-resistant HIV1 harboring integrase Y143R mutant to IC50 for wild type HIV1 3B; format: functional
[5] = system: Human immunodeficiency virus 1; experiment: Selectivity ratio of IC50 for RAL-resistant HIV1 harboring integrase N155H mutant to IC50 for wild type HIV1 3B; format: functional
[6] = system: Human immunodeficiency virus 1; experiment: Selectivity ratio of IC50 for wild type HIV1 3B infected in human MT4 cells in presence of human serum albumin to IC50 for wild type HIV1 3B infected in human MT4 cells; format: functional
[7] = system: Human immunodeficiency virus 1; experiment: Selectivity ratio of IC50 for RAL-resistant HIV1 harboring integrase Q148K mutant to IC50 for wild type HIV1 3B; format: functional
[8] = system: Human immunodeficiency virus 1; experiment: Antiviral activity against wild type HIV1 3B infected in human MT4 cells assessed as cell viability by MTT assay in presence of human serum albumin; format: functional, organism-based; details: Human immunodeficiency virus 1, 3B
Summary of the method: (§2)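 HIV-1 replication in MT-4 cells read by MTT. Values are mean ± s.d. of three independent experiments. The protein-adjusted value is derived from the MT-4/MTT IC50 and the shift seen with human serum albumin. Detailed conditions are those of the earlier paper in the series.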

[9] = Cytotoxicity against human MT4 cells assessed as growth inhibition after 4 days by MTT assay; format: cell-based
Summary of the method: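 MT-4 cells; values given as mean ± s.d. of three independent experiments.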

[10] = system: Human immunodeficiency virus 1; experiment: Antiviral activity against wild type HIV1 3B infected in human MT4 cells assessed as cell viability by MTT assay; format: functional, organism-based; details: Human immunodeficiency virus 1, 3B; summary of the method: as §2
[11] = Oral bioavailability in rat at 5 mg/kg; format: ADME, organism-based; details: in vivo
[12] = Total clearance in rat at 1 mg/kg, iv and 5 mg/kg, po; format: ADME, organism-based; details: in vivo
[13] = system: Rattus norvegicus; experiment: as §1; format: ADME, organism-based; details: in vivo

Compound	Ratio [1]	half-life [2]	Vd [3]	Ratio IC50 [4]	Ratio IC50 [5]	Ratio IC50 [6]	Ratio IC50 [7]	IC50 [8]	CC50 at 96 h [9]	IC50 [10]	bioavailability [11]	clearance [12]	Vdss [13]
COC(=O)c1[nH]cc(C(=O)NCc2ccc(F)cc2)c(=O)c1O	3.4	4.7 h	0.2 L/kg	1.5	21	12	200	–	–	–	–	–	–
CN(C)C(=O)CN1CCn2cc(C(=O)NCc3ccc(F)cc3)c(=O)c(O)c2C1=O	–	–	–	–	–	2.4	–	62 nM	> 200000 nM	26 nM	–	–	–
CC(C)OCCn1ccn2cc(C(=O)NCc3ccc(F)cc3)c(=O)c(O)c2c1=O	–	–	–	–	–	4.4	39	19 nM	49000 nM	4.3 nM	–	–	–
CC(C)OCCN1CCn2cc(C(=O)NCc3ccc(F)cc3)c(=O)c(O)c2C1=O	–	–	–	–	–	3.1	9.9	13 nM	30000 nM	4.2 nM	–	–	–
O=C(NCc1ccc(F)cc1)c1cn2ccn(CCOc3ccccc3)c(=O)c2c(O)c1=O	–	–	–	–	–	11	>250	48 nM	2400 nM	4.4 nM	–	–	–
O=C(NCc1ccc(F)cc1)c1cn2c(c(O)c1=O)C(=O)N(CCOc1ccccc1)CC2	–	–	–	–	–	9.5	17	65 nM	10000 nM	6.8 nM	–	–	–
O=C(NCc1ccc(F)cc1)c1cn2ccn(C3CCCCC3)c(=O)c2c(O)c1=O	–	–	–	–	–	13	>250	156 nM	> 200000 nM	12 nM	–	–	–
O=C(NCc1ccc(F)cc1)c1cn2c(c(O)c1=O)C(=O)N(C1CCCCC1)CC2	–	–	–	–	–	4.4	>250	29 nM	> 240000 nM	6.5 nM	–	–	–
COCCN1C(=O)c2c(O)c(=O)c(C(=O)NCc3ccc(F)cc3)cn2CC1O (configuration not stated)	117	7.6 h	0.14 L/kg	1.5	1.5	3.7	2.1	14.1 nM	83000 nM	3.8 nM	14%	0.24 mL/min/kg	–
COCCn1ccn2cc(C(=O)NCc3ccc(F)cc3)c(=O)c(O)c2c1=O	2600	11 h	–	1.6	3.7	17	35	27 nM	> 200000 nM	1.6 nM	40%	0.02 mL/min/kg	0.015 L/kg
COCCN1CCn2cc(C(=O)NCc3ccc(F)cc3)c(=O)c(O)c2C1=O	27	3.4 h	0.12 L/kg	1.5	1.5	3.1	18	18 nM	52000 nM	5.9 nM	41%	0.51 mL/min/kg	–
O=C(NCc1ccc(F)cc1)c1cn2ccn(CCN3CCOCC3)c(=O)c2c(O)c1=O	–	–	–	–	–	3	>250	20 nM	36000 nM	6.6 nM	–	–	–
O=C(NCc1ccc(F)cc1)c1cn2c(c(O)c1=O)C(=O)N(CCN1CCOCC1)CC2	–	–	–	–	–	1.6	–	34 nM	160000 nM	21 nM	–	–	–
CN(C)C(=O)Cn1ccn2cc(C(=O)NCc3ccc(F)cc3)c(=O)c(O)c2c1=O	–	–	–	–	–	4.1	–	144 nM	> 200000 nM	35 nM	–	–	–
COCCN1CCCN2C(=O)c3c(O)c(=O)c(C(=O)NCc4ccc(F)cc4)cn3CC12 (racemic)	–	–	–	–	–	3.9	5.7	20.3 nM	9800 nM	5.2 nM	–	–	–
CN1CCCCN2C(=O)c3c(O)c(=O)c(C(=O)NCc4ccc(F)cc4)cn3CC12 (racemic)	–	–	–	–	–	4.9	4.2	31.4 nM	> 200000 nM	6.4 nM	–	–	–
CC(C)CN1CCCCN2C(=O)c3c(O)c(=O)c(C(=O)NCc4ccc(F)cc4)cn3CC12 (racemic)	–	–	–	–	–	17	3.2	91.8 nM	13000 nM	5.4 nM	–	–	–
CC(=O)N1CCCN2C(=O)c3c(O)c(=O)c(C(=O)NCc4ccc(F)cc4)cn3CC12 (racemic)	–	–	–	–	–	2	–	58 nM	> 200000 nM	29 nM	–	–	–
CS(=O)(=O)N1CCCN2C(=O)c3c(O)c(=O)c(C(=O)NCc4ccc(F)cc4)cn3CC21 (racemic)	–	–	–	–	–	2.8	–	120 nM	> 220000 nM	43 nM	–	–	–
O=C(NCc1ccc(F)cc1)c1cn2c(c(O)c1=O)C(=O)N1CCOC1C2 (racemic)	–	–	–	–	–	52	19	140 nM	72000 nM	2.7 nM	–	–	–
O=C(NCc1ccc(F)cc1)c1cn2c(c(O)c1=O)C(=O)N1CCCOC1C2 (racemic)	685	17 h	0.13 L/kg	1.6	1.6	7.9	2.8	26.9 nM	18000 nM	3.4 nM	–	0.1 mL/min/kg	–
O=C(NCc1ccc(F)cc1)c1cn2c(c(O)c1=O)C(=O)N1CCCCOC1C2 (racemic)	–	–	–	–	–	7.6	2.2	22 nM	26000 nM	2.9 nM	–	–	–
CC(C)N1CCN2C(=O)c3c(O)c(=O)c(C(=O)NCc4ccc(F)cc4)cn3CC21 (racemic)	–	–	–	–	–	3.4	39	7.8 nM	8000 nM	2.3 nM	–	–	–
CN1CCCN2C(=O)c3c(O)c(=O)c(C(=O)NCc4ccc(F)cc4)cn3CC12 (racemic)	–	–	–	–	–	4.3	4.7	16.3 nM	20000 nM	3.8 nM	–	–	–
CC(C)N1CCCN2C(=O)c3c(O)c(=O)c(C(=O)NCc4ccc(F)cc4)cn3CC21 (racemic)	–	–	–	–	–	4.3	9.1	32.3 nM	7200 nM	7.5 nM	–	–	–
O=C(NCc1ccc(F)cc1)c1cn2c(c(O)c1=O)C(=O)N1CCCN(Cc3nccs3)C1C2 (racemic)	–	–	–	–	–	3.9	4.2	12.9 nM	2800 nM	3.3 nM	–	–	–
COc1cc2c(cc1Cc1cccc(Cl)c1F)c(=O)c(C(=O)O)cn2[C@H](CO)C(C)C [ELVITEGRAVIR]	–	–	–	1.8	25	–	>1700	–	–	–	–	–	–
